Only some compounds are listed: those with a hit (about 0.99% of all), similar ones and a draw of the others.
FN deposit inh: inhibitors of fibronectin matrix deposition, primary screen, AH1F cells, Alexa488-fibronectin fluorescence, plate reader | inhibition, % at 12.6 µM | 350,000 tested, 0.086% active | AID 743247, 2014 | AH1F fibroblasts, overnight;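 active = mean inhibition across replicates of 30% or more, regardless of how many single replicates reach that level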;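 also: positive control wells lacked labelled fibronectin entirely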
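Assay system: AH1F fibroblast monolayer, labelled fibronectin deposition. Amount: 10000 cells per well. Also added: labelled fibronectin 24 nM. Compound: single-point pinned compound. Incubation: cell attachment 1 h, compound and FN exposure overnight. Detection: fluorescence after three HBSS washes, excitation 485 nm, emission 525 nm. Read-out: inhibition of fibronectin deposition signal.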
NPR1 activator: GC-A stimulated cGMP production enhancers – HEK293 GC-A cells, cGMP TR-FRET, EC30 ANP, primary screen; Atrial natriuretic peptide receptor 1 (Homo sapiens), P16066; 0% at EC30 ANP, 100% saturating ANP; activation, % at 10 µM; 370,000 tested, 0.14% active; in the data active = activation above about 40%
NSD2 inh: NSD2 histone methyltransferase inhibitors, primary screen, biochemical, AlphaScreen, single concentration, set 2. Histone-lysine N-methyltransferase NSD2 (Homo sapiens), O96028. NSD2 peptide methylation, 120 min. inhibition, % at 12.5 µM. 310,000 tested, 0.54% active; in the data active = inhibition above about 50%
CaV13 ICDI inh: Primary screen for inhibitors of IQ motif and Ca2+-dependent inactivation inhibitor domain binding in CACNA1D, Förster resonance energy transfer in living cells, …. 340,000 tested, 0.098% active. HEK cells, CFP/YFP FRET ICDI-IQ, plate reader, 10 min; percent FRET-ratio fall versus neutral wells. inhibition, % at 12.3 µM. AID 743397;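 active = mean replicate inhibition of at least 30% and at least 1% of replicates passing that level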;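 also: 0% = median of the neutral control wells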
CASP6 VEID inh: human caspase-6 inhibitors, primary screen, biochemical, VEID-R110 fluorescence, single point, set 2. P55212. purified caspase-6, Z-VEID-R110 cleavage fluorescence. inhibition, % at 12.5 µM. 350,000 tested, 0.53% active. AID 686996, 2013;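 active = mean inhibition across replicates at least about 35%, with every replicate also reaching that limit, limit read from the data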;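 also: 0% = median of neutral control wells and 100% = no fluorescence left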
NPR2 activator: human GC-B receptor activators, primary screen, HEK293 GC-B cells, cGMP TR-FRET, EC30 CNP. 0% at EC30 CNP, 100% saturating CNP. 370,000 tested, 0.11% active. activation, % at 10 µM. AID 1920062, 2024;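 active = activation at 10 µM reaching about 35% in either raw or pattern-adjusted values, limit read from the data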
AlphaScreen art: AlphaScreen signal interference with preloaded methylated product, dose response, artefact control for NSD2 inhibitor project, biochemical, cherry-picked samples. shares compounds with NSD2 inh. AlphaScreen artifact counterscreen, preloaded methylated H4 peptide. AC35, µM (titrated, usually from 10 µM), for inactives: at the highest dose activity change, negative = signal loss. 1,500 tested, 9.4% active. AID 1053174, 2014; call rule not given here
* marks the source's active call; other numbers are inactive results; / = not tested or not shown.

SMILES	FN deposit inh	NPR1 activator	NSD2 inh	CaV13 ICDI inh	CASP6 VEID inh	NPR2 activator	AlphaScreen art
Cc1ccc(S(=O)(=O)N(C)C[C@H]2Oc3c(NC(=O)C4CC4)cccc3C(=O)N([C@H](C)CO)C[C@H]2C)cc1	1	/	/	/	0	/	/
COc1ccc(NC(=O)CN2CCN(S(=O)(=O)N3CCCCCC3)CC2)cc1	8	-1	74*	-4	0	0	3%
Cc1cccc(NC(=O)C2CCN(C(=O)NCc3ccccc3)CC2)c1C	3	-2	66*	-3	1	-1	0%
COc1ccc2c3c(cccc13)N(C)N=C2C	/	2	72*	-6	/	-1	3%
CCCCc1nc2cc(C(=O)N3CCC(O)CC3)ccc2o1	1	0	66*	-11	0	-4	-4%
NC1=CC(=O)C(=O)c2ccccc21	-5	0	100*	-6	41*	2	-1%
O=C1C=CC(=O)c2c(O)c(N3CCN(CCO)CC3)c(Cl)c(O)c21	10	-5	103*	-8	93*	-2	-5%
O=C(Nc1cc(S(=O)(=O)Nc2ccccc2F)ccc1Cl)c1ccc(F)cc1F	4	-2	89*	-18	1	-3	-5%
Cc1nn(CCc2n[nH]c(=S)n2-c2cccc(Cl)c2)c(C)c1[N+](=O)[O-]	-1	0	9	-6	/	-2	/
COc1ccc(Cl)cc1C(=O)NCCS(=O)(=O)N1CCN(c2ccccc2F)CC1	2	-1	-1	-3	3	1	/
CN(Cc1c(O)ccc2c1oc(=O)c1ccccc12)C1CCCCC1	-1	-5	75*	-4	/	-5	2%
CCCNC(=O)N1C[C@@H](O)COC[C@H]2O[C@@H](CC(=O)N3CCCCC3)CC[C@@H]21	-1	/	/	/	1	/	/
N=C1/C(=C\c2coc3ccccc3c2=O)C(=O)N=C2SC(c3ccncc3)=NN12	7	9	98*	-140	41*	15	-3%
COc1cccc(NC(=O)c2ccc3c(c2)OCCO3)c1	3	4	113*	-7	-2	-3	-2%
CC(C)NC(=O)N(C)C[C@H]1Oc2ncc(-c3cncnc3)cc2C(=O)N([C@@H](C)CO)C[C@H]1C	-1	/	/	/	/	/	/
CC(=O)Nc1cccc(C(=O)OCc2ccccc2)c1	-14	-1	57*	-5	/	0	-4%
Cc1ccc(NC(=S)Nc2cccc3cnccc23)cc1	1	1	101*	-5	80*	-5	0%
CN(C)c1ccc(C=c2c3ccccc3n3c2c2ccccc2[n+]3C)cc1	0	-55	/	-2	-26	-47	/
CC(=O)N(C)C[C@H]1Oc2ncc(C#C[C@@H](C)O)cc2C(=O)N([C@H](C)CO)C[C@H]1C	2	/	/	/	-1	/	/
COc1cc(NC(=O)CCn2c(=O)oc3ccccc32)cc(OC)c1OC	3	-2	51*	-3	4	-7	3%
CSC1=NSC2=NC(=O)/C(=C\c3coc4ccccc4c3=O)C(=N)N12	-12	3	74*	-34	7	1	1%
Cc1noc(C)c1NC(=O)Nc1ccc2c(c1)C(=O)N([C@@H](C)CO)C[C@H](C)[C@@H](CN(C)Cc1ccncc1)OCCCC[C@H](C)O2	/	/	/	/	0	/	/
COc1ccccc1NC(=O)N[C@@H]1C=C[C@@H](CC(=O)N2CCC(Cc3ccccc3)CC2)O[C@@H]1CO	-4	/	/	/	1	/	/
CNCc1cc(Br)c(OCC(=O)Nc2ccccc2OC)c(OC)c1	7	-2	73*	-3	-2	0	-3%
Cc1ccc2cc(CN(CC3CCCO3)C(=O)NC3CCCCC3)c(=O)[nH]c2c1C (stereo unspecified)	/	0	2	-7	/	-2	/
SMILES	FN deposit inh	NPR1 activator	NSD2 inh	CaV13 ICDI inh	CASP6 VEID inh	NPR2 activator	AlphaScreen art
O=C(Nc1cccnc1)c1ccc(COc2ccccc2Cl)o1	9	5	127*	-6	/	-2	-1%
CCN(CC)CC(C)(C)C(=O)/C=C/c1ccc(/C=C/C(=O)C(C)(C)CN(CC)CC)cc1	46*	-7	101*	-7	-25	0	-3%
CC1(C)NC(=O)N(CCOCCOc2c(Cl)cc(Cl)cc2Cl)C1=O	20	0	125*	-4	/	-1	-5%
CN(C)S(=O)(=O)c1ccc(Cl)c(C(=O)OCC(=O)c2ccco2)c1	2	1	55*	-3	2	-1	1%
O=C(CCN1C(=O)/C(=C/c2ccc(Cl)cc2)SC1=S)Nc1cccc(C(=O)O)c1	-3	4	-4	-18	8	-4	/
CC(C)NC(=O)Nc1ccc2c(c1)C(=O)N([C@@H](C)CO)C[C@H](C)[C@H](CN(C)C(=O)CCC(F)(F)F)OCCCC[C@@H](C)O2	3	/	/	/	-5	/	/
COCc1[nH][nH]c(=O)c1C=NCC(=O)OC	-9	-3	51*	0	-5	3	-6%
Cc1ccccc1-c1ocnc1C(=O)Nc1ccccc1NC(=O)c1ccccn1	0	1	74*	-4	-1	-2	1%
C/C=C/c1ccc2c(c1)O[C@H](CN(C)C(=O)c1ccccc1F)[C@H](C)CN([C@H](C)CO)S2(=O)=O	-6	/	/	/	1	/	/
Cc1cccn2c(=O)c3cc(C(=O)NCCCn4ccnc4)n(C)c3nc12	-10	5	118*	-4	/	2	2%
NC(=O)COC(=O)c1ccc(Cl)c(S(=O)(=O)N2CCN(c3ccc(F)cc3)CC2)c1	-2	-2	52*	-20	22	0	-5%
CC(=O)N(C)C[C@H]1Oc2cc(C#CC3CCCC3)ccc2S(=O)(=O)N([C@@H](C)CO)C[C@H]1C	-30	/	/	/	2	/	/
COc1cc2c(cc1OC)C(=O)C(c1ccc3c(c1)OCO3)CC2 (stereo unspecified)	4	0	-1	-8	/	2	/
CCOc1cc(N2CCOCC2)c(OCC)cc1NC(=O)c1cnccn1	0	-26	64*	-9	3	-12	-7%
CO[C@H](CN(C)C(=O)Nc1ccc(F)cc1)[C@@H](C)CN(Cc1ccccc1Cl)[C@H](C)CO	-19	/	/	/	-1	/	/
COc1ccc(S(=O)(=O)N(C)C[C@H]2OCCCC[C@H](C)Oc3ccc(NC(=O)Nc4cccc5ccccc45)cc3C(=O)N([C@@H](C)CO)C[C@H]2C)cc1	/	/	/	/	1	/	/
